The source made the active and inactive calls. The rule behind the calls is not given here. A value given as a limit tells only on which side of the number the result lay.

In assay [1] the target is T1, P2X purinoceptor 1 (Rattus norvegicus) (UniProt P47824).
T1 sequence (whole entry): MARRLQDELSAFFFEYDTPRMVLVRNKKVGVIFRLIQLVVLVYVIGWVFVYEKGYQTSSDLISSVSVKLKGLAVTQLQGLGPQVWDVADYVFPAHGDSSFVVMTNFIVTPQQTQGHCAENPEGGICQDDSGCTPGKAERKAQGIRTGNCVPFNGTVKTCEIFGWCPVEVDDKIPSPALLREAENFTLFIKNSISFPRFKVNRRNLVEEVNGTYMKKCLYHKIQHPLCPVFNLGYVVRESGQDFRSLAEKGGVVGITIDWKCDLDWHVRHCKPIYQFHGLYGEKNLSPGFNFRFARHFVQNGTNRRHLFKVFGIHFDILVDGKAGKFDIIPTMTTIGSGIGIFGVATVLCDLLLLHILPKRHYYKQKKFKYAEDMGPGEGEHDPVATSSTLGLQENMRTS
The assay can be described thus: Inhibition of inward ion current elicited by ATP at P2X1 receptor expressed in Xenopus oocytes at 10 uM. Format: functional, cell-based. Particulars: Oocyte.

In the next assay the target is T2, P2X purinoceptor 3 (Rattus norvegicus, UniProt P49654).
T2 sequence (P49654 whole entry): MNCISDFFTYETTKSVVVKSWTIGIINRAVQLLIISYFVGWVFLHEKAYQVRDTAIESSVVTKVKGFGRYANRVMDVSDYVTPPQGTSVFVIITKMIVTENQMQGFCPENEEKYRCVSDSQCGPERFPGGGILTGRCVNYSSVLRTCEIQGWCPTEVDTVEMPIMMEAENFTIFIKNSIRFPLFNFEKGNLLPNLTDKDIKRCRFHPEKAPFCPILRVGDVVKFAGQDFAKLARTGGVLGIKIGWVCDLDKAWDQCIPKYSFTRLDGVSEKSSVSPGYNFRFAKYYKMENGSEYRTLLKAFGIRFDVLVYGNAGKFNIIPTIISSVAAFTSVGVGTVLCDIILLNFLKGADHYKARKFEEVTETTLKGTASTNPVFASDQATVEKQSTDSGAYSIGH
In words: Inhibition of inward ion current elicited by ATP was determined at recombinant P2X3 receptor expressed in Xenopus oocytes. The format is functional, cell-based, Oocyte.

For the next assay, the target named is T3, P2X purinoceptor 2 (Rattus norvegicus, UniProt P49653).
T3 sequence (P49653 whole entry): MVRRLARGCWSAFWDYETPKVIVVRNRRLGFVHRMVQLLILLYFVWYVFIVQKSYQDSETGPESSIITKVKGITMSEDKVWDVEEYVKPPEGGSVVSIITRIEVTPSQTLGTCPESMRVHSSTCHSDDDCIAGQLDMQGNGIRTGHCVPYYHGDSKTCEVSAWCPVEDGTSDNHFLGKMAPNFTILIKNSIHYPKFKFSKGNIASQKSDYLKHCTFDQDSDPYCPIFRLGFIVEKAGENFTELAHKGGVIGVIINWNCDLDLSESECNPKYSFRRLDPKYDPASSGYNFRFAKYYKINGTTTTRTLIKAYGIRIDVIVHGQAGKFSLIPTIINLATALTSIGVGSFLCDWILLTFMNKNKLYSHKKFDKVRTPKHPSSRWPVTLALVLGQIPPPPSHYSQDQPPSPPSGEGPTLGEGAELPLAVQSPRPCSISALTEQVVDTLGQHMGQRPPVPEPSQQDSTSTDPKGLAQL
The assay can be described thus: Inhibition of inward ion current elicited by ATP at P2X2 receptor expressed in Xenopus oocytes. Format: functional, cell-based, Oocyte.

For another assay, the target named is T4, P2X purinoceptor 1 (Rattus norvegicus, UniProt P47824).
T4 sequence (P47824 whole entry): T1 sequence (whole entry)
In words: Inhibition of inward ion current elicited by ATP at P2X1 receptor expressed in Xenopus oocytes. Format: functional, cell-based, Oocyte.

The target in the next assay is P2Y purinoceptor 1 (Meleagris gallopavo, UniProt P49652). The assay can be described thus: Inhibition of 10 nM 2-MeS-ADP-stimulated phospholipase C in turkey erythrocyte membranes using [3H]inositol. Format: functional, cell membranes. A digest of the protocol:
(§1)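 Turkey erythrocytes labelled 18-24 h at 37 °C with 2-[³H]myo-inositol in inositol-free DMEM, then lysed hypotonically (5 mM sodium phosphate pH 7.4, 5 mM MgCl₂, 1 mM EGTA) to make ghosts. Ghosts were incubated 5 min at 30 °C in pH 7.0 Hepes/KCl buffer with 1 µM GTPγS and 10 nM 2-MeSADP. Total [³H]inositol phosphates were measured by anion-exchange chromatography; 3-8 independent determinations.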

In assay [2] the target is T5, P2X purinoceptor 7 (Homo sapiens) (UniProt Q99572).
T5 sequence (whole entry): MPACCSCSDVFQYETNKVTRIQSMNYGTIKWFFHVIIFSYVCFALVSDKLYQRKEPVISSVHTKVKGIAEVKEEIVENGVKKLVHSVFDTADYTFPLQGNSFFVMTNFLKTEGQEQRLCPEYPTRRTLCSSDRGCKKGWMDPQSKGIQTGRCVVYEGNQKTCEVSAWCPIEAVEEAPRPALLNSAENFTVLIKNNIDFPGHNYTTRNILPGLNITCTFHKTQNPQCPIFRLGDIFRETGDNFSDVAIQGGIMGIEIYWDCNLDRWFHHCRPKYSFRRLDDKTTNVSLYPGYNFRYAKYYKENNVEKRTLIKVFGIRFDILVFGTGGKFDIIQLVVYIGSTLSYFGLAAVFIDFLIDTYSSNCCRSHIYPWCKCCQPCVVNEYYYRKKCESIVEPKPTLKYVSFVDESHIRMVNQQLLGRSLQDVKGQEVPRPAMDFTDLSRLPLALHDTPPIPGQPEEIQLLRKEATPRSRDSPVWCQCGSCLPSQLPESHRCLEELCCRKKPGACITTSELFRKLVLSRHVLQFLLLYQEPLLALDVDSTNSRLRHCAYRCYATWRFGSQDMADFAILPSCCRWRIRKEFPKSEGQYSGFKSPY
The assay can be described thus: Percent inhibition of ATP-induced K+ efflux (with cations) in adherent HEK293 cells expressing human P2X7 receptor. Format: functional, cell-based. Particulars: concentration not given here. A digest of the protocol: (§2)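 Adherent HEK293 cells stably expressing human P2X7, grown to 90% confluence, in saline with 1 mM MgCl₂ and 1.5 mM CaCl₂ (pH 7.5). Pretreated with 30 µM compound, then 3 mM ATP for 10 min at 37 °C. Cell K⁺ was extracted in 10% HNO₃ for 2 h and read by atomic absorbance relative to untreated cells. n=3, each in duplicate.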

Assay [3] deals with T5, P2X purinoceptor 7 (Homo sapiens). The assay can be described thus: Percentage inhibition of ATP-induced K+ efflux (cation free) in adherent HEK293 cells expressing human P2X7 receptor. The format is functional, cell-based. The note with it: concentration not given here. A digest of the protocol:
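Adherent HEK293 cells stably expressing human P2X7, in divalent cation-free saline (no added MgCl₂ or CaCl₂; pH 7.5). Pretreated with 30 µM compound, then 3 mM ATP for 10 min at 37 °C. Residual cell K⁺ was extracted in 10% HNO₃ for 2 h and measured by atomic absorbance against untreated cells. n=3, each in duplicate.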

Assay [4] shares this target. In words: Percent inhibition of ATP-induced K+ efflux (ethidium influx) in suspended HEK293 cells expressing human P2X7 receptor. The note with it: concentration not given here. Format: functional, cell-based. A digest of the protocol: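 Trypsinised HEK293 cells stably expressing human P2X7 were suspended in divalent cation-free saline in a stirred cuvette at 37 °C with 20 µM ethidium bromide. Cells were treated with 30 µM compound, then 300 µM ATP.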

The target of assay [5] is P2Y purinoceptor 1 (Meleagris gallopavo) (UniProt P49652). In words: Inhibition of 10 nM 2-MeS-ADP-stimulated phospholipase C in turkey erythrocyte membranes using [3H]inositol; IA means inactive. Format: functional, cell membranes. The essentials: as §1
In assay [6] the target is T1, P2X purinoceptor 1 (Rattus norvegicus). In words: Inhibition of inward ion current elicited by ATP at P2X1 receptor expressed in Xenopus oocytes; IA means inactive. Format: functional, cell-based. Particulars: Oocyte.
Assay [7] has as its target T6, P2X purinoceptor 2 (Rattus norvegicus) (UniProt P49653).
T6 sequence (whole entry): T3 sequence (P49653 whole entry)
In words: Inhibition of inward ion current elicited by ATP at P2X2 receptor expressed in Xenopus oocytes; IA means inactive. Particulars: Oocyte. The format is functional, cell-based.

The target of assay [8] is T7, P2X purinoceptor 3 (Rattus norvegicus) (UniProt P49654).
T7 sequence (whole entry): T2 sequence (P49654 whole entry)
In words: Inhibition of inward ion current elicited by ATP at P2X3 receptor expressed in Xenopus oocytes; IA means inactive. The note with it: Oocyte. Format: functional, cell-based.

Assay [9] concerns the target T7, P2X purinoceptor 3 (Rattus norvegicus). In words: Inhibition of inward ion current elicited by ATP at recombinant P2X3 receptor expressed in Xenopus oocytes at 10 uM. Format: functional, cell-based. The note with it: Oocyte.
Assay [10] deals with T5, P2X purinoceptor 7 (Homo sapiens). In words: Inhibition of ATP-induced K+ efflux (with cations) in adherent HEK293 cells expressing human P2X7 receptor. Format: functional, cell-based. Particulars: concentration not given here. A digest of the protocol:
as §2

Sequence of P2Y purinoceptor 1 (Meleagris gallopavo) (P49652 whole entry): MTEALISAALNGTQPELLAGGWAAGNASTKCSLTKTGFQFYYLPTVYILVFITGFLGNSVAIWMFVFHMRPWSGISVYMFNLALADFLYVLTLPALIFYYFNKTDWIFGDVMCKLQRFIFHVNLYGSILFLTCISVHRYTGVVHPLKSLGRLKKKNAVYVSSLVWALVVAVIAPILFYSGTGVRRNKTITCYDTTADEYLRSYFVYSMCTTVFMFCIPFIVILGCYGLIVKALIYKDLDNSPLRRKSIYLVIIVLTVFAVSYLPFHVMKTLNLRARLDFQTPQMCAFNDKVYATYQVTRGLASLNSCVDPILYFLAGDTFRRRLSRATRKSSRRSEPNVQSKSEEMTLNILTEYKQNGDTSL
Sequence of P2Y purinoceptor 1 (P49652 whole entry): as above

Consider `Cc1nc(/N=N/c2ccc(C(=O)O)cc2)c2c(c1O)COP(=O)(O)OC2`, for which, in [1], the inhibition turned out to be 39%.
For the compound `Cc1nc(/N=N/c2ccc(C(=O)O)cc2)c(CCP(=O)(O)O)c(C=O)c1O`, the IC50 on P2X purinoceptor 3 is 145 nM; on P2X purinoceptor 2, 2400 nM; against P2X purinoceptor 1, 20 nM; at P2Y purinoceptor 1 it was 100 µM.
Take `Cc1nc(/N=N/c2ccccc2)c(COP(=O)(O)O)c(COP(=O)(O)O)c1O`: the IC50 on P2Y purinoceptor 1 is > 100 µM. The inhibition in [1] came to 50%.
On to `Cc1nc(/N=N/c2cc(S(=O)(=O)O)ccc2S(=O)(=O)O)c(COP(=O)(O)O)c(COP(=O)(O)O)c1O`, for which the inhibition was -1% in [2], -7% in assay [3], 27% in assay [1] and 15% in assay [4]. On P2Y purinoceptor 1, this compound showed an IC50 of 100 µM.
As to `Cc1ncc(COP(=O)(O)O)c(COP(=O)(O)O)c1O`, the Inhibition activity entry in [5] is “inactive”. Moreover, in [6], the IA result is “inactive”.
Consider `CC(=O)Oc1c(C)nc(/N=N/c2cc(S(=O)(=O)O)ccc2S(=O)(=O)O)c2c1COP(=O)(O)OC2`, for which, in assay [6], the IA entry is “inactive”.
Turning to `Cc1nc(/N=N/c2ccccc2)c2c(c1O)COP(=O)(O)OC2`, the Inhibition activity entry in [5] is “inactive”. The IA entry in [6] was “inactive”.
Regarding `Cc1nc(/N=N/c2ccc(P(=O)(O)O)cc2)c(CP(=O)(O)O)c(C=O)c1O`, the IC50 on P2X purinoceptor 3 worked out at 36 nM; on P2X purinoceptor 2, 948 nM; against P2X purinoceptor 1, 12 nM; against P2Y purinoceptor 1 it was 27 µM.
As to `Cc1nc(/N=N/c2ccc(C(=O)O)cc2)c(CP(=O)(O)O)c(C=O)c1O`, the values for the IC50 on P2X purinoceptor 3, at P2X purinoceptor 2 and on P2X purinoceptor 1 were 128 nM, 150 nM and 8.1 nM, respectively.
Regarding `Cc1nc(/N=N/c2cc(S(=O)(=O)O)ccc2S(=O)(=O)O)c2c(c1O)COP(=O)(O)OC2`, the IA entry in [7] is “inactive”. Also, the Inhibition activity entry in assay [5] is “inactive”. Besides, the inhibition in assay [2] was -1%; in assay [3], -5%; in assay [4], 17%.
As to `CNc1ncnc2c1ncn2[C@H]1C[C@H](OP(=O)(O)O)[C@@H](COP(=O)(O)O)O1`, the inhibition in assay [2] was found to be 37%; in assay [3] it was 24%; in assay [4] it was 100%.
Turning to `Cc1nc(/N=N/c2cc(CP(=O)(O)O)cc(CP(=O)(O)O)c2)c(CP(=O)(O)O)c(C=O)c1O`, the IC50 at P2X purinoceptor 3 stood at 25 nM; against P2X purinoceptor 2 it was 280 nM; on P2X purinoceptor 1, 11 nM; against P2Y purinoceptor 1, 14.5 µM. Moreover, the figures for the inhibition in assay [2], in assay [3] and in [4] were 0%, -5% and 84%, respectively.
With `Cc1nc(/N=N/c2cc(S(=O)(=O)O)ccc2Cl)c(CP(=O)(O)O)c(C=O)c1O`, the inhibition in assay [2] is -5%; in assay [3], -8%; in [4], 40%.
Take `Cc1nc(/N=N/c2cc(S(=O)(=O)O)ccc2Cl)c2c(c1O)COP(=O)(O)OC2`: the inhibition in assay [1] turned out to be 43%.
On to `Cc1ncc2c(c1O)COP(=O)(O)OC2`, for which the IA entry in [7] and in assay [8] was “inactive” in each case. Further, the Inhibition activity result in assay [5] was “inactive”.
With `Cc1nc(/N=N/c2cc(S(=O)(=O)O)ccc2S(=O)(=O)O)c(CP(=O)(O)O)c(C=O)c1O`, the IC50 on P2X purinoceptor 3 was 340 nM; against P2X purinoceptor 2, 1100 nM; against P2X purinoceptor 1, 12 nM; against P2Y purinoceptor 1 it was 46 µM. The inhibition was 51% in [2], 28% in assay [3] and 100% in assay [4].
As for `Cc1nc(/N=N/c2ccc(C(=O)O)cc2)c(COP(=O)(O)O)c(C=O)c1O`, the IC50 on P2X purinoceptor 3 is 140 nM; on P2X purinoceptor 2, 11900 nM; at P2X purinoceptor 1, 9.4 nM; against P2Y purinoceptor 1, 100 µM.
For `Cc1nc(/N=N/c2cc(S(=O)(=O)O)ccc2Cl)c(COP(=O)(O)O)c(COP(=O)(O)O)c1O`, the inhibition in [2] is -1%; in [9], 30%; in [3], -5%; in assay [1], 78%; in assay [4], 12%. Further, the 50% inhibitory concentration (IC50) at P2Y purinoceptor 1 worked out at 100 µM.
Take `Cc1nc(/N=N/c2cc(S(=O)(=O)O)ccc2S(=O)(=O)O)c(COP(=O)(O)O)c(C=O)c1O` [ISOPPADS]: the IC50 against P2X purinoceptor 2 was determined as 398 nM; on P2X purinoceptor 1, 43 nM; on P2Y purinoceptor 1 it was 21.4 µM. Further, the inhibition in assay [10] was determined as 81%; in assay [3], 67%; in assay [4] it was 100%.
For `Cc1nc(/N=N/c2cc(C(=O)O)ccc2C(=O)O)c(CP(=O)(O)O)c(C=O)c1O`, the half-inhibitory concentration (IC50) at P2X purinoceptor 3 came out at 330 nM; at P2X purinoceptor 2, 486 nM; at P2X purinoceptor 1, 37 nM.

(Values after ChEMBL document CHEMBL1134335, “Structure-activity relationships of pyridoxal phosphate derivatives as potent and selective antagonists of P2X1 receptors” (J Med Chem, 2001).)
